This passage reports EC50 results from ChEMBL document CHEMBL1144138, “Cytotoxic terpenoids from the Formosan soft coral Nephthea brassica” (1999).

What all share (format): functional
One experiment relates to A549. Put plainly: Cytotoxicity against human A549 cells after 6 days by MTT assay. Particulars: A549, 144 h, read-out: ED50 (the source's name). An outline of the steps: (§1)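 Cells were adapted to RPMI 1640 with 10% FCS and 1 mM […], then grown at 37 °C in 5% CO2. Seeding per well was 750 for A549, 750 for HT-29, 2000 for KB and 1500 for P-388. Three to eight concentrations spanning an 8- to 128-fold range were tested. After exposure, 1 mg/mL MTT was added for 4 h at 37 °C, formazan was dissolved in DMSO, and A540 was read. ED50 is the concentration giving 50% absorbance reduction versus untreated cells.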

The next experiment has as its system HT-29. Nature of the experiment: Cytotoxicity against human HT-29 cells after 6 days by MTT assay. Particulars: HT-29, 144 h, read-out: ED50 (the source's name). In a few lines: as §1
For another experiment, the system named is KB. Put plainly: Cytotoxicity against human KB cells after 3 days by MTT assay. Particulars: 72 h, read-out: ED50 (the source's name). An outline of the steps:
as §1

The next experiment relates to P388. Nature of the experiment: Cytotoxicity against mouse P388 cells after 3 days by MTT assay. Particulars: P388, 72 h, read-out: ED50 (the source's name). An outline of the steps:
as §1

SMILES strings stand for the structures. Converted amounts (≈) assume the structure as drawn. Where only a bound is given, the exact number is not on record here.

Turning to `C=C[C@]1(C)CC[C@H](C(=C)C)C[C@@H]1C(=C)C`, the EC50 in the experiment on A549 was above 50 µg/mL; in the experiment with HT-29 it was above 50 µg/mL; in the experiment on KB, above 50 µg/mL; with P388, 0.92 µg/mL (≈ 4.5 µM).
Consider `C=C(C)C1CC[C@@]2(C)CCC[C@@](C)(OC(C)=O)[C@@H]2C1` (stereo partly specified), for which the EC50 with A549 is 0.12 µg/mL (≈ 0.454 µM); in the experiment on HT-29, above 50 µg/mL; in the experiment on KB it was above 50 µg/mL; in the experiment with P388, 2.44 µg/mL (≈ 9.23 µM).
Take `C=C(C)C1CC[C@@]2(C)CCC[C@@](C)(O)[C@@H]2C1` (stereo partly specified): the EC50 in the experiment with A549 is above 50 µg/mL; in the experiment with HT-29, above 50 µg/mL; in the experiment on KB it was above 50 µg/mL; with P388, 3.86 µg/mL (≈ 17.4 µM).
With `C/C1=C\CC/C(C)=C/[C@H](O)C(C(C)(C)O)CC/C(C)=C/CC1` (stereo partly specified), the EC50 in the experiment on A549 was determined as 0.71 µg/mL (≈ 2.32 µM); with HT-29 it was 1.02 µg/mL (≈ 3.33 µM); with KB, 0.23 µg/mL (≈ 0.75 µM); in the experiment on P388, 1.8 µg/mL (≈ 5.87 µM).
The corresponding values for `CC(=O)OC(C)(C)C1CC/C(C)=C/CC/C(C)=C/CCC2=C[C@@H]1OC2=O` (stereo partly specified) [BRASSICOLIDE ACETATE] are 3.03 µg/mL, 0.81 µg/mL, 0.72 µg/mL and 1.2 µg/mL.
With `C/C1=C\CCC2=C[C@H](OC2=O)C(C(C)(C)O)CC/C(C)=C/CC1` (stereo partly specified) [BRASSICOLIDE], the EC50 is above 50 µg/mL with A549, 5.81 µg/mL (≈ 18.2 µM) with HT-29, 2.4 µg/mL (≈ 7.54 µM) with KB and 2.44 µg/mL (≈ 7.66 µM) in the experiment with P388.
Taken in the same sequence, the figures for `C=C(C)[C@H]1C/C=C(\C)CC/C=C(\C)CC/C=C(\C)CC1` [CEMBRENE_A] were 1.11 µg/mL (≈ 4.07 µM), 3.42 µg/mL (≈ 12.6 µM), 3.73 µg/mL (≈ 13.7 µM) and 1.1 µg/mL (≈ 4.04 µM).
The corresponding values for `C=C(C)[C@@H]1CC/C(C)=C/CC/C(C)=C/CC[C@]2(C)O[C@H]2C1` [EPOXYCEMBRENE A] are 3.61 µg/mL (≈ 12.5 µM), 2.72 µg/mL (≈ 9.43 µM), 3.41 µg/mL (≈ 11.8 µM) and 0.4 µg/mL (≈ 1.39 µM).
Turning to `C/C1=C\CC/C(C)=C/CC(C(C)(C)O)CC/C(C)=C/CC1` (stereo unspecified) [NEPHTHENOL], the EC50 stood at 2.72 µg/mL (≈ 9.36 µM) in the experiment on A549, 3.01 µg/mL (≈ 10.4 µM) in the experiment with HT-29, 1.81 µg/mL (≈ 6.23 µM) with KB and 0.42 µg/mL (≈ 1.45 µM) with P388.
